Assay results from ChEMBL document CHEMBL4196091 (Eur J Med Chem, 2018).
Active and inactive are the calls of the source. The calls are words filed in the database; no cut-off is given here.

Legend:
A549 [1] = assay: Cell cycle arrest in human A549 cells assessed as accumulation at G2/M phase at 3 nM after 24 hrs by propidium iodide staining based flow cytometry; type: functional
In short: (§1)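 A549 cells maintained in DMEM (1 g/L glucose, 2 mM glutamine, penicillin/streptomycin/amphotericin B, 10% FBS) and treated for 24 h. Cells were then fixed, RNase-treated and stained with propidium iodide. DNA content was measured by flow cytometry to give cell-cycle phase distribution, including a sub-G1 peak. Data are means (±SD) of two experiments.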

HT-29 [2] = assay: Antiproliferative activity against human HT-29 cells after 2 days by MTT assay; type: functional, cell-based; details: HT-29, 48 h
A549 [3] = assay: Cell cycle arrest in human A549 cells assessed as accumulation at G0/G1 phase at 20 nM after 24 hrs by propidium iodide staining based flow cytometry (reference value: 73 +/- 3%); type: functional; in short: as §1
A549 [4] = assay: Cell cycle arrest in human A549 cells assessed as accumulation at G2/M phase at 20 nM after 24 hrs by propidium iodide staining based flow cytometry (reference value: 11 +/- 4%); type: functional; in short: as §1
A549 [5] = assay: Antiproliferative activity against human A549 cells after 2 days by MTT assay; type: functional, cell-based; details: A549, 48 h
HT-29 [6] = assay: Downregulation of VEGF gene expression in human HT-29 cells assessed as VEGF mRNA level at 5 nM after 48 hrs by RT-PCR method (reference value: 100%); type: functional
In short: (§2)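 HT-29 cells were taken at 70–80% confluence and seeded at 1.5 x 10^5 per well. After 24 h they were exposed to compound for 48 h. Total RNA was isolated and TaqMan RT-qPCR run for VEGF-A, c-MYC and hTERT, normalized to β-actin. Expression is given as percent of DMSO control, with at least three measurements and one-sample t-tests.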

HT-29 [7] = assay: Inhibition of VEGF protein secretion in human HT-29 cells assessed as VEGF protein level at 5 nM after 48 hrs by ELISA (reference value: 100%); type: functional; set-up: scale not given: the % may be the effect or the level left
A549 [8] = assay: Cell cycle arrest in human A549 cells assessed as accumulation at S phase at 20 nM after 24 hrs by propidium iodide staining based flow cytometry (reference value: 15 +/- 6%); type: functional; in short: as §1
HT-29 [9] = assay: Downregulation of hTERT gene expression in human HT-29 cells assessed as hTERT mRNA level at 5 nM after 48 hrs by RT-PCR method (reference value: 100%); type: functional; in short: as §2
HEK293 = assay: Antiproliferative activity against HEK293 cells after 2 days by MTT assay; type: ADME, cell-based; details: Homo sapiens, HEK293, 48 h
MCF7 = assay: Antiproliferative activity against human MCF7 cells after 2 days by MTT assay; type: functional, cell-based; details: MCF7, 48 h
A549 [10] = assay: Cell cycle arrest in human A549 cells assessed as accumulation at sub-G0 phase at 20 nM after 24 hrs by propidium iodide staining based flow cytometry (reference value: 2 +/- 1%); type: functional; in short: as §1
HT-29 [11] = assay: Downregulation of c-Myc gene expression in human HT-29 cells assessed as c-Myc mRNA level at 5 nM after 48 hrs by RT-PCR method (reference value: 100%); type: functional; in short: as §2
A549 [12] = assay: Cell cycle arrest in human A549 cells assessed as accumulation at G2/M phase at 50 nM after 24 hrs by propidium iodide staining based flow cytometry (reference value: 11 +/- 4%); type: functional; in short: as §1
A549 [13] = assay: Cell cycle arrest in human A549 cells assessed as accumulation at S phase at 50 nM after 24 hrs by propidium iodide staining based flow cytometry (reference value: 15 +/- 6%); type: functional; in short: as §1
HT-29 [14] = assay: Inhibition of VEGF protein secretion in human HT-29 cells assessed as VEGF protein level at 2 nM after 48 hrs by ELISA (reference value: 100%); type: functional; set-up: scale not given: the % may be the effect or the level left
HT-29 [15] = assay: Downregulation of VEGF gene expression in human HT-29 cells assessed as VEGF mRNA level at 2 nM after 48 hrs by RT-PCR method (reference value: 100%); type: functional; in short: as §2
A549 [16] = assay: Cell cycle arrest in human A549 cells assessed as accumulation at G0/G1 phase at 50 nM after 24 hrs by propidium iodide staining based flow cytometry (reference value: 73 +/- 3%); type: functional; in short: as §1
HT-29 [17] = assay: Downregulation of c-Myc gene expression in human HT-29 cells assessed as c-Myc mRNA level at 2 nM after 48 hrs by RT-PCR method (reference value: 100%); type: functional; in short: as §2
HT-29 [18] = assay: Downregulation of hTERT gene expression in human HT-29 cells assessed as hTERT mRNA level at 2 nM after 48 hrs by RT-PCR method (reference value: 100%); type: functional; in short: as §2
A549 [19] = assay: Cell cycle arrest in human A549 cells assessed as accumulation at sub-G0 phase at 50 nM after 24 hrs by propidium iodide staining based flow cytometry (reference value: 2 +/- 1%); type: functional; in short: as §1
HT-29 [20] = assay: Downregulation of c-Myc gene expression in human HT-29 cells assessed as c-Myc mRNA level at 0.5 nM after 48 hrs by RT-PCR method (reference value: 100%); type: functional; in short: as §2
HT-29 [21] = assay: Inhibition of VEGF protein secretion in human HT-29 cells assessed as VEGF protein level at 0.5 nM after 48 hrs by ELISA (reference value: 100%); type: functional; set-up: scale not given: the % may be the effect or the level left
HT-29 [22] = assay: Downregulation of hTERT gene expression in human HT-29 cells assessed as hTERT mRNA level at 0.5 nM after 48 hrs by RT-PCR method (reference value: 100%); type: functional; in short: as §2
HT-29 [23] = assay: Downregulation of VEGF gene expression in human HT-29 cells assessed as VEGF mRNA level at 0.5 nM after 48 hrs by RT-PCR method (reference value: 100%); type: functional; in short: as §2
HT-29 [24] = assay: Inhibition of VEGF protein secretion in human HT-29 cells assessed as VEGF protein level at 30 nM after 48 hrs by ELISA (reference value: 100%); type: functional; set-up: scale not given: the % may be the effect or the level left
HT-29 [25] = assay: Downregulation of VEGF gene expression in human HT-29 cells assessed as VEGF mRNA level at 30 nM after 48 hrs by RT-PCR method (reference value: 100%); type: functional; in short: as §2
HT-29 [26] = assay: Downregulation of hTERT gene expression in human HT-29 cells assessed as hTERT mRNA level at 30 nM after 48 hrs by RT-PCR method (reference value: 100%); type: functional; in short: as §2
HT-29 [27] = assay: Downregulation of c-Myc gene expression in human HT-29 cells assessed as c-Myc mRNA level at 30 nM after 48 hrs by RT-PCR method (reference value: 100%); type: functional; in short: as §2
HT-29 [28] = assay: Downregulation of hTERT gene expression in human HT-29 cells assessed as hTERT mRNA level at 9 nM after 48 hrs by RT-PCR method (reference value: 100%); type: functional; in short: as §2
HT-29 [29] = assay: Inhibition of VEGF protein secretion in human HT-29 cells assessed as VEGF protein level at 9 nM after 48 hrs by ELISA (reference value: 100%); type: functional; set-up: scale not given: the % may be the effect or the level left
HT-29 [30] = assay: Downregulation of VEGF gene expression in human HT-29 cells assessed as VEGF mRNA level at 9 nM after 48 hrs by RT-PCR method (reference value: 100%); type: functional; in short: as §2
HT-29 [31] = assay: Downregulation of c-Myc gene expression in human HT-29 cells assessed as c-Myc mRNA level at 9 nM after 48 hrs by RT-PCR method (reference value: 100%); type: functional; in short: as §2
HT-29 [32] = assay: Downregulation of c-Myc gene expression in human HT-29 cells assessed as c-Myc mRNA level at 40 nM after 48 hrs by RT-PCR method (reference value: 100%); type: functional; in short: as §2
HT-29 [33] = assay: Downregulation of hTERT gene expression in human HT-29 cells assessed as hTERT mRNA level at 40 nM after 48 hrs by RT-PCR method (reference value: 100%); type: functional; in short: as §2
HT-29 [34] = assay: Inhibition of VEGF protein secretion in human HT-29 cells assessed as VEGF protein level at 40 nM after 48 hrs by ELISA (reference value: 100%); type: functional; set-up: scale not given: the % may be the effect or the level left
HT-29 [35] = assay: Downregulation of VEGF gene expression in human HT-29 cells assessed as VEGF mRNA level at 10 nM after 48 hrs by RT-PCR method (reference value: 100%); type: functional; in short: as §2
HT-29 [36] = assay: Downregulation of hTERT gene expression in human HT-29 cells assessed as hTERT mRNA level at 10 nM after 48 hrs by RT-PCR method (reference value: 100%); type: functional; in short: as §2
HT-29 [37] = assay: Downregulation of VEGF gene expression in human HT-29 cells assessed as VEGF mRNA level at 40 nM after 48 hrs by RT-PCR method (reference value: 100%); type: functional; in short: as §2
HT-29 [38] = assay: Inhibition of VEGF protein secretion in human HT-29 cells assessed as VEGF protein level at 10 nM after 48 hrs by ELISA (reference value: 100%); type: functional; set-up: scale not given: the % may be the effect or the level left
HT-29 [39] = assay: Downregulation of c-Myc gene expression in human HT-29 cells assessed as c-Myc mRNA level at 10 nM after 48 hrs by RT-PCR method (reference value: 100%); type: functional; in short: as §2

Compound	IC50 (HT-29 [2]) [nM]	IC50 (A549 [5]) [nM]	IC50 (MCF7) [nM]	Activity (A549 [1])	Activity (A549 [3]) [%]	Activity (A549 [4]) [%]	Activity (A549 [8]) [%]	IC50 (HEK293) [nM]	Activity (A549 [10]) [%]	Activity (A549 [12]) [%]	Activity (A549 [13]) [%]	Activity (A549 [16]) [%]	Activity (A549 [19]) [%]	also measured
COc1cc2c(c(OC)c1OC)-c1ccc(OC)c(=O)cc1[C@@H](NC(=O)c1ccccc1Br)CC2	5.8	13	7.6	Active	27	47	22	8.5	4	–	–	–	–	Activity (HT-29 [6]): 57%; Activity (HT-29 [7]): 80%; Activity (HT-29 [9]): 88%; Activity (HT-29 [11]): 50%
COc1cc2c(c(OC)c1OC)-c1ccc(OC)c(=O)cc1[C@@H](NC(=O)c1ccc(C(C)(C)C)cc1)CC2	32.7	36	24	–	–	–	–	58	–	–	–	–	–	Activity (HT-29 [24]): 61%; Activity (HT-29 [25]): 73%; Activity (HT-29 [26]): >100%; Activity (HT-29 [27]): 82%
COc1cc2c(c(OC)c1OC)-c1ccc(OC)c(=O)cc1[C@@H](NC(=O)c1ccc(Br)cc1)CC2	11.4	4.2	8.9	Active	25	56	16	7.8	4	–	–	–	–	Activity (HT-29 [28]): >100%; Activity (HT-29 [29]): 62%; Activity (HT-29 [30]): 37%; Activity (HT-29 [31]): 41%
COc1cc2c(c(OC)c1OC)-c1ccc(OC)c(=O)cc1[C@@H](NC(C)=O)CC2 [COLCHICINE]	–	12.2	–	–	–	–	–	–	–	59	11	27	3	Activity (HT-29 [32]): 32%; Activity (HT-29 [33]): 50%; Activity (HT-29 [34]): 61%; Activity (HT-29 [35]): >100%; Activity (HT-29 [36]): >100%; Activity (HT-29 [37]): 41%; Activity (HT-29 [38]): 100%; Activity (HT-29 [39]): >100%

Further compounds by falling IC50 (HT-29 [2]), results first:

IC50 (HT-29 [2]) [nM]	IC50 (A549 [5]) [nM]	IC50 (MCF7) [nM]	Compound	Activity (A549 [1])	Activity (A549 [3]) [%]	Activity (A549 [4]) [%]	Activity (A549 [8]) [%]	IC50 (HEK293) [nM]	Activity (A549 [10]) [%]	Activity (A549 [12]) [%]	Activity (A549 [13]) [%]	Activity (A549 [16]) [%]	Activity (A549 [19]) [%]	also measured
2.23	8.7	5.6	COc1cc2c(c(OC)c1OC)-c1ccc(OC)c(=O)cc1[C@@H](NC(=O)c1cccc(C)c1)CC2	–	–	–	–	3.1	–	45	10	29	16	Activity (HT-29 [14]): 76%; Activity (HT-29 [15]): 53%; Activity (HT-29 [17]): 44%; Activity (HT-29 [18]): 74%
0.56	14	0.363	COc1cc2c(c(OC)c1OC)-c1ccc(OC)c(=O)cc1[C@@H](NC(=O)c1cccc(Br)c1)CC2	Active	29	51	16	1.1	4	–	–	–	–	Activity (HT-29 [20]): 34%; Activity (HT-29 [21]): 79%; Activity (HT-29 [22]): 91%; Activity (HT-29 [23]): 61%
